Assay [1] addresses T1, Peroxisome proliferator-activated receptor gamma (Mus musculus, UniProt P37238).
T1 sequence (P37238 whole entry): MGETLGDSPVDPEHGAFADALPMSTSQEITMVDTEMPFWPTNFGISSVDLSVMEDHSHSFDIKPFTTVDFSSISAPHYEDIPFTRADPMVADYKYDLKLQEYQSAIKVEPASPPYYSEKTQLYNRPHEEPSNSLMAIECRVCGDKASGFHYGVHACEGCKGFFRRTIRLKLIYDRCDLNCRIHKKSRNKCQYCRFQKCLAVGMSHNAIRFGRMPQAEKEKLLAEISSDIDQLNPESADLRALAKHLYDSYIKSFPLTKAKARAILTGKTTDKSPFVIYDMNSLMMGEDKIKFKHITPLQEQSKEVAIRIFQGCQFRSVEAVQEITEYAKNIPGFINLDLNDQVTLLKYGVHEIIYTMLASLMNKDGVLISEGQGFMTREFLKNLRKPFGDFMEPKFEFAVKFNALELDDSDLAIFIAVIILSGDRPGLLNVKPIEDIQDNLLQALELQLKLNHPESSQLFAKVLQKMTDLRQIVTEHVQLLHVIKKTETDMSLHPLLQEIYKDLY
In words: Agonist activity at mouse PPARgamma expressed in 293T cells by dual luciferase reporter gene assay. Type of assay: cell-based.

The subject of assay [2] is A549. In words: Cytotoxicity against human A549 cells assessed as growth inhibition at 50 uM after 48 hrs by SRB assay relative to control. Type of assay: functional. The following applies: A549, 48 h, read-out: GI. The procedure, abridged:
(§1)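 SRB growth-inhibition run in RPMI-1640/10% FBS at 37°C, 5% CO₂. Cell lines were seeded (PC-3 7000, MCF-7 8000, A549 7500, HCT-116 7000/well) and attached 24 h. The treatment series included 50 μM, with 48 h exposure. Cells were cold-TCA fixed and stained with 0.4% SRB. Dye was solubilized in 10 mM Tris pH 10.4 and read at 540 nm against untreated control.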

The test system of assay [3] is PC-3. Description: Cytotoxicity against human PC3 cells assessed as growth inhibition at 50 uM after 48 hrs by SRB assay relative to control. The following applies: PC-3, 48 h, read-out: GI. Type of assay: functional. The procedure, abridged:
as §1

The test system of assay [4] is HCT-116. Description: Cytotoxicity against human HCT116 cells assessed as growth inhibition at 50 uM after 48 hrs by SRB assay relative to control. The following applies: HCT-116, 48 h, read-out: GI. It counts as functional. The procedure, abridged:
as §1

Assay [5] deals with MCF7. Description: Cytotoxicity against human MCF7 cells assessed as growth inhibition at 50 uM after 48 hrs by SRB assay relative to control. Type of assay: functional. Conditions: MCF7, 48 h, read-out: GI. The procedure, abridged: as §1
Assay [6] has as its system A549. In words: Cytotoxicity against human A549 cells assessed as growth inhibition after 48 hrs by SRB assay. The following applies: A549, 48 h. It counts as functional, cell-based. In a few lines: (§2)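 Cells were grown in RPMI-1640 with 10% FBS and penicillin/streptomycin at 37°C, 5% CO₂. Seeding was PC-3 7000, MCF-7 8000, A549 7500 and HCT-116 7000 cells/well, with 24 h attachment. Cells were exposed to 1, 5, 10, 30 and 50 μM for 48 h, with a 5-fluorouracil reference. Cells were TCA-fixed (1 h, 4°C) and stained with 0.4% SRB. Bound dye was dissolved in 10 mM Tris pH 10.4 and read at 540 nm. IC50 came from the concentration-response.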

Assay [7] relates to PC-3. In words: Cytotoxicity against human PC3 cells assessed as growth inhibition after 48 hrs by SRB assay. Type of assay: functional, cell-based. The following applies: PC-3, 48 h. In a few lines:
as §2

Assay [8] has as its system HCT-116. Description: Cytotoxicity against human HCT116 cells assessed as growth inhibition after 48 hrs by SRB assay. Type of assay: functional, cell-based. The following applies: HCT-116, 48 h. The procedure, abridged: as §2
Assay [9] relates to MCF7. In words: Cytotoxicity against human MCF7 cells assessed as growth inhibition after 48 hrs by SRB assay. It counts as functional, cell-based. The following applies: MCF7, 48 h. The procedure, abridged:
as §2

The subject of assay [10] is HCT-116. Description: Anticlonogenic activity against human HCT116 cells incubated for 24 hrs measured up to 14 days by crystal violet staining-based assay. Type of assay: functional, cell-based. The procedure, abridged: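 HCT-116 cells (8x10^4/mL/well) were treated 24 h at 3.6, 7.2 and 14.4 μM. They were then trypsinized and re-seeded at 1000 cells/well, and grown about 14 days to colonies of >50 cells. Colonies were fixed in 4% formaldehyde and stained with 0.5% crystal violet. Colony number was expressed relative to untreated control, with 5-fluorouracil as reference; means ± SD, n = 3.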

Assay [11] concerns HCT-116. In words: Antimigratory activity against human HCT116 cells assessed as inhibition of wound closure up to 24 hrs by wound scratch assay. It counts as functional, cell-based. The procedure, abridged:
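HCT-116 cells were plated at 8×10^5/well and grown to 70–80% confluence, then serum-starved 24 h. The monolayer was scratched with a pipette tip and treated at 3.6, 7.2 and 14.4 μM for 24 h. Wounds were imaged at 0 and 24 h (20x). Percent wound closure was computed from wound areas relative to control; means ± SD, n = 3.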

For assay [12], the system named is HCT-116. Description: Induction of morphological changes in human HCT116 cells assessed as cell shrinkage after 24 hrs by phase contrast microscopic analysis. Type of assay: functional, cell-based. In a few lines:
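HCT-116 cells were exposed 24 h to 3.6, 7.2 and 14.4 μM, alongside an untreated control. Morphology was photographed by phase contrast microscopy at 20x.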

Assay [13] deals with HCT-116. In words: Induction of mitochondrial membrane potential loss in human HCT116 cells after 24 hrs by rhodamine123 staining based fluorescence microscopic analysis. It counts as functional, cell-based. In a few lines: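 Cells were seeded at 1×10^6/1.5 mL/well and treated 24 h at 3.6, 7.2 and 14.4 μM, with 5-FU at 5 μM as reference. Rhodamine-123 (10 nM) was added for the final 1 h. After a PBS wash, fluorescence was imaged by microscopy.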

Assay [14] concerns HCT-116. In words: Induction of apoptosis in human HCT116 cells assessed as PARP cleavage at 3.6 uM after 24 hrs by Western blot analysis. Type of assay: functional, cell-based. In a few lines:
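HCT-116 cells were treated 24 h at 3.6, 7.2 and 14.4 μM. RIPA whole-cell lysates with protease/phosphatase inhibitors were BCA-quantified. Equal protein was run on 10% SDS-PAGE and transferred to PVDF, then blocked with 5% BSA/TBST for 1 h. Blots were probed with anti-PARP (1:1000) and β-actin (1:500, loading control) plus HRP secondaries. The read-out was the 89 kDa cleaved fragment.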

A further assay concerns HepG2. Description: Cytotoxicity against human HepG2 cells. It counts as functional, cell-based.

Calls of active or inactive are those of the source. The rule behind the calls is not given here.

Compound `COc1cc2c(cc1CC=C(C)C)C(=O)C[C@@H](c1ccc(OC(=O)c3ccc([N+](=O)[O-])cc3)cc1)O2` gave an EC50 in assay [1] of 0.43 µM. This counts as sub-micromolar.
As for `COc1ccc([C@@H]2C/C(=N/OCc3cn(-c4ccc(C(N)=O)cc4)nn3)c3cc(CC=C(C)C)c(OC)cc3O2)cc1`, the inhibition of growth at 50 µM with A549 [2], in the assay on PC-3 [3], in the assay with HCT-116 [4] and with MCF7 [5] was 100% throughout. Besides, the half-maximal inhibitory concentration (IC50) came to 7.72 µM in the assay with A549 [6], 16.1 µM in the assay with PC-3 [7], 7.13 µM in the assay with HCT-116 [8] and 11.7 µM with MCF7 [9]. For the same compound, the Activity result in the assay with HCT-116 [10], in the assay with HCT-116 [12] and with HCT-116 [13] was “Dose-dependent effect” throughout. Besides, the inhibition result in the assay with HCT-116 [11] was “Dose-dependent effect”. Further, in the assay with HCT-116 [14], the outcome was Active.
With `COc1cc2c(cc1CC=C(C)C)C(=O)C[C@@H](c1ccc(OC(C)=O)cc1)O2`, in [1], the midpoint of the response, the EC50, lay at 0.78 µM.
In the assay on HepG2, `COc1cc2c(cc1CC=C(C)C)C(=O)C[C@@H](c1ccc(OC3O[C@H](CO)[C@@H](O)[C@H](O)[C@H]3O)cc1)O2` (stereo partly specified) showed an IC50 of 48.5 µM.
